Results from ChEMBL document CHEMBL3351323, “Exploitation of cholane scaffold for the discovery of potent and selective farnesoid X receptor (FXR) and G-protein coupled bile acid receptor 1 (GP-BAR1) ligands” (J Med Chem, 2014).
Active and inactive are the calls of the source. The calls are words filed in the database; no cut-off is given here.

Experiments:
[1] = molecular target: T1, Nuclear receptor subfamily 1 group I member 2 (Homo sapiens, UniProt O75469); assay: Agonist activity at PXR (unknown origin) in human HepG2 cells co-transfcted with RXR assessed as receptor transactivation at 10 uM incubated for 18 hrs by CYP3A4 promoter-TKLuc luciferase reporter gene assay; details: hepg2, 18 h
T1 sequence (O75469 whole entry): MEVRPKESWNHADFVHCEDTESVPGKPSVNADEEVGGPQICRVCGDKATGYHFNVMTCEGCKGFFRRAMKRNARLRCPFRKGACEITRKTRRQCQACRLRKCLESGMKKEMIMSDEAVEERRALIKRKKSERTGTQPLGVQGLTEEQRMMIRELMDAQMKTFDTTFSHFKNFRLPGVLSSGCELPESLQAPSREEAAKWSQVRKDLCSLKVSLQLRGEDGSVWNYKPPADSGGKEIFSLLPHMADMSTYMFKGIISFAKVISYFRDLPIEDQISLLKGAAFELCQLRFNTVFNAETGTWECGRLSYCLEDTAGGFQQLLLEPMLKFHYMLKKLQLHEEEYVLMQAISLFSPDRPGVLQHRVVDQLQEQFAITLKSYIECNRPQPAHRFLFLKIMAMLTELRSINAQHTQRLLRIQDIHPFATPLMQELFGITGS

[2] = molecular target: Liver X receptor (Homo sapiens) (UniProt Q13133+P55055); assay: Agonist activity at LXR (unknown origin) in human HepG2 cells assessed as receptor transactivation at 10 uM incubated for 18 hrs by Gal4 luciferase reporter gene assay; format: cell-based
How it was run: (§1)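 HepG2 cells transfected with a GAL4-UAS luciferase reporter, Renilla vector and GAL4 DNA-binding domain fusions of the GR, LXR or PPARγ ligand-binding domain; 48 h later stimulated 18 h at 10 μM beside the matching reference agonist (dexamethasone, GW3965, rosiglitazone). Three experiments, mean ± SE.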

[3] = molecular target: T2, Peroxisome proliferator-activated receptor gamma (Homo sapiens) (UniProt P37231); assay: Agonist activity at PPARgamma (unknown origin) in human HepG2 cells assessed as receptor transactivation at 10 uM incubated for 18 hrs by Gal4 luciferase reporter gene assay; format: cell-based
T2 sequence (whole entry): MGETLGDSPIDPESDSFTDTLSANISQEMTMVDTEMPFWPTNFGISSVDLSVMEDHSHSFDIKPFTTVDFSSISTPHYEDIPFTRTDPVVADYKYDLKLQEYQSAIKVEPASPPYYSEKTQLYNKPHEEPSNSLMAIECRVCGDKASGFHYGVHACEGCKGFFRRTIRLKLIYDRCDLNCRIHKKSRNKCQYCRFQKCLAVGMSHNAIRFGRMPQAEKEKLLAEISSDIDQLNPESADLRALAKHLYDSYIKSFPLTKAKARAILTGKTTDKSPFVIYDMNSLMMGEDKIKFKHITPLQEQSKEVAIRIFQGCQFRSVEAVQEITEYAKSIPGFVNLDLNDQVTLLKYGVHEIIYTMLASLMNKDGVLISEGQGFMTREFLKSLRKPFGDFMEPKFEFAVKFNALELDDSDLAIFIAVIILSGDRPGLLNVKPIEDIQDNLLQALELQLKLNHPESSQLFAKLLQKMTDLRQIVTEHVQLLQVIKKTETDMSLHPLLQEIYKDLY
How it was run: as §1

[4] = molecular target: T3, G-protein coupled bile acid receptor 1 (Mus musculus) (UniProt Q80SS6); assay: Agonist activity at GP-BAR1 in mouse GLUTag cells assessed as increase in pro-glucagon mRNA expression at 10 uM by RT-PCR method; format: cell-based
T3 sequence (whole entry): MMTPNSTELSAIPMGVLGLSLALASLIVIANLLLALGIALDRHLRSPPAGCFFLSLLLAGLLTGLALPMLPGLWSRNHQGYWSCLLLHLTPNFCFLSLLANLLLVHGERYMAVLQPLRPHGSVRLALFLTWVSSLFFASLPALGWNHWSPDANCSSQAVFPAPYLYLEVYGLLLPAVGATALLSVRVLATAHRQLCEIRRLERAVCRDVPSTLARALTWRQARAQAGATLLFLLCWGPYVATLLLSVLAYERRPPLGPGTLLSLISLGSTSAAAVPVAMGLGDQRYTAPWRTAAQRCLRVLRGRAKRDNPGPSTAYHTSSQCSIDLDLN
How it was run: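 Murine GLUTag enteroendocrine cells (D-MEM, 10% FBS) treated at 10 μM. Pro-glucagon mRNA measured by SYBR real-time PCR in triplicate, normalized to GAPDH and expressed relative to untreated cells set to 1.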

[5] = molecular target: T4, Bile acid receptor (Homo sapiens) (UniProt Q96RI1); assay: Agonist activity at FXR in human HepG2 cells assessed as increase in OSTalpha mRNA expression at 10 uM by RT-PCR method; format: cell-based
T4 sequence (whole entry): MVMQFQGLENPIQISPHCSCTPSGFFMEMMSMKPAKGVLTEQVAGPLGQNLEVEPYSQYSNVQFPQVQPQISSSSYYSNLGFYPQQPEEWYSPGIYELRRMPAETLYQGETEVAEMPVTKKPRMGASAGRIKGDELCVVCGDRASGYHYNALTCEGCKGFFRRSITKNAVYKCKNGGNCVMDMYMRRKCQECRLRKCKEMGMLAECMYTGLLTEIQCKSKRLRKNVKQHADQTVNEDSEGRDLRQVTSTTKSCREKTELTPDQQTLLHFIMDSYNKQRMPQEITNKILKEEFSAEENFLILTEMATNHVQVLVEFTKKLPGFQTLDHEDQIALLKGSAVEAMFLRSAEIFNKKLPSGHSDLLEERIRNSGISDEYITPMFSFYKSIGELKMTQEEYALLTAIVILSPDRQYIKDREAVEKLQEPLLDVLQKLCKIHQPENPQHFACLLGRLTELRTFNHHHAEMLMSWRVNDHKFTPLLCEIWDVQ
How it was run: (§2)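 HepG2 cells treated at 10 μM. TRIzol RNA was DNase-treated and reverse transcribed with random primers, then SYBR real-time PCR run in triplicate (40 cycles, 95 °C/60 °C). Values normalized to GAPDH and expressed relative to untreated cells set to 1.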

[6] = molecular target: T5, Glucocorticoid receptor (Homo sapiens) (UniProt P04150); assay: Agonist activity at GCR (unknown origin) in human HepG2 cells assessed as receptor transactivation at 10 uM incubated for 18 hrs by Gal4 luciferase reporter gene assay; format: cell-based
T5 sequence (whole entry): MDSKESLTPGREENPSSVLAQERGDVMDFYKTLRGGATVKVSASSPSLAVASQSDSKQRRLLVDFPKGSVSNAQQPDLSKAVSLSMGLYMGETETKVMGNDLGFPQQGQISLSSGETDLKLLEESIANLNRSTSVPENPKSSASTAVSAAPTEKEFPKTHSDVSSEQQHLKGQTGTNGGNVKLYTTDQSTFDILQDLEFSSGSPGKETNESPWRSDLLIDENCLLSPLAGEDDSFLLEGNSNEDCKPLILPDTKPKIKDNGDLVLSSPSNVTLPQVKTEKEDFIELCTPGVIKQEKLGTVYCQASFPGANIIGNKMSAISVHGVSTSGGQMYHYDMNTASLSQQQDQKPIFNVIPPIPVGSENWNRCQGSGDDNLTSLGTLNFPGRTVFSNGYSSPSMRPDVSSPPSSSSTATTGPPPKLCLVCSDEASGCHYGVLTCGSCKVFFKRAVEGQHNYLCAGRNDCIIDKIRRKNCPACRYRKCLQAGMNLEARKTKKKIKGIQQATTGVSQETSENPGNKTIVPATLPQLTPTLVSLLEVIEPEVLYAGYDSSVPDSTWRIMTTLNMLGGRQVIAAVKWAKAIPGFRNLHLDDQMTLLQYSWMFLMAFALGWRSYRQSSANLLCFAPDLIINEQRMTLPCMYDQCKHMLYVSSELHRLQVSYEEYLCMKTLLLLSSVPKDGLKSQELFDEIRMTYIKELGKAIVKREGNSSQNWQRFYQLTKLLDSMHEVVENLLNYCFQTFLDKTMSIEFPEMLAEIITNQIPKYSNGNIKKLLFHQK
How it was run: as §1

[7] = molecular target: T4, Bile acid receptor (Homo sapiens); assay: Agonist activity at FXR in human HepG2 cells assessed as increase in SHP mRNA expression at 10 uM by RT-PCR method; format: cell-based
How it was run: as §2

[8] = molecular target: T4, Bile acid receptor (Homo sapiens); assay: Agonist activity at FXR in human HepG2 cells assessed as increase in BSEP mRNA expression at 10 uM by RT-PCR method; format: cell-based
How it was run: as §2

[9] = molecular target: T6, G-protein coupled bile acid receptor 1 (Homo sapiens) (UniProt Q8TDU6); assay: Agonist activity at GP-BAR1 in human THP1 cells assessed as increase in cAMP level at 10 uM by enzyme immunoassay; format: functional, cell-based; details: THP-1
T6 sequence (whole entry): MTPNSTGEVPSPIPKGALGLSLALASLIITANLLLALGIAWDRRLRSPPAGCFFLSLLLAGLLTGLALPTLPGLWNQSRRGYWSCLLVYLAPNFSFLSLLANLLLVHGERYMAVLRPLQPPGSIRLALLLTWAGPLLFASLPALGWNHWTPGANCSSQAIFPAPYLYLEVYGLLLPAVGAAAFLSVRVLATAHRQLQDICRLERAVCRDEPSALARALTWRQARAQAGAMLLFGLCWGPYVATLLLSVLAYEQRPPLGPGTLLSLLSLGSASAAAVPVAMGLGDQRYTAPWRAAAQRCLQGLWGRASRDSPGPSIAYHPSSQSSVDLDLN
How it was run: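 THP-1 monocytes serum-starved overnight, then stimulated 30 min at 10 μM, with forskolin 10 μM as reference. cAMP measured by direct cAMP enzyme immunoassay. Three experiments, mean ± SE.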

Bile acid receptor = molecular target: T7, Bile acid receptor (Homo sapiens, UniProt Q96RI1); assay: Agonist activity at FXR (unknown origin) expressed in human HepG2 cells assessed as receptor transactivation at 100 nM to 50 uM […] by FXR response element driven HSP27-TK-luciferase reporter gene assay; format: cell-based
T7 sequence (Q96RI1 whole entry): T4 sequence (whole entry)

[10] = molecular target: T8, G-protein coupled bile acid receptor 1 (Homo sapiens, UniProt Q8TDU6); assay: Agonist activity at GP-BAR1 (unknown origin) in human HEK293 cells assessed as receptor transactivation at 100 nM to 50 uM […] by CRE-driven luciferase reporter gene assay; format: functional, cell-based
T8 sequence (Q8TDU6 whole entry): T6 sequence (whole entry)

| Structure (SMILES) | Activity [1] | Activity [2] | Activity [3] | Activity [4] | Activity [5] | Activity [6] | Activity [7] | Activity [8] | Activity [9] | EC50 (Bile acid receptor; hepg2) | EC50 ([10]; read-out: EC50) | EC50 (Bile acid receptor; read-out: EC50) | EC50 ([10]; hek293) |
| --- | --- | --- | --- | --- | --- | --- | --- | --- | --- | --- | --- | --- | --- |
| CC[C@H]1[C@@H](O)[C@@H]2[C@H](CC[C@]3(C)[C@@H]([C@H](C)CCO)CC[C@@H]23)[C@@]2(C)CC[C@@H](O)C[C@@H]12 | Active | inactive | inactive | Active | Active | inactive | Active | Active | Active | – | – | – | – |
| CC[C@@H]1[C@H](O)[C@@H]2[C@H](CC[C@]3(C)[C@@H]([C@H](C)CCCO)CC[C@@H]23)[C@@]2(C)CC[C@@H](O)C[C@@H]12 | Active | inactive | inactive | Active | – | inactive | – | – | Active | Not Active | 1.03 µM | – | – |
| C[C@H](CCCOS(=O)(=O)[O-])[C@H]1CC[C@H]2[C@@H]3[C@H](O)C[C@@H]4CCCC[C@]4(C)[C@H]3CC[C@]12C.[Na+] | Active | inactive | inactive | inactive | Active | inactive | Active | Active | – | – | – | 9 µM | Not Active |
